Consider 9 compounds from ChEMBL document CHEMBL1159051, “Synthesis and biological evaluation of oxadiazole derivatives as inhibitors of soluble guanylyl cyclase” (Bioorg Med Chem, 2010).

SMILES strings stand for the structures. Calls of active or inactive are those of the source. The calls are words filed in the database; no cut-off is given here.

For experiment [1], the species on record is Rattus norvegicus. The experiment is described as follows: Inhibition of soluble guanylyl cyclase in rat aortic smooth muscle cells assessed as inhibition of SNP-stimulated cGMP formation at 10 uM by immunoassay. In outline: (§1)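 Rat aortic smooth muscle cells were grown in high-glucose DMEM with 10% foetal calf serum plus penicillin/streptomycin, and passages 3–4 were used at confluence. Cells were pretreated with IBMX (1 mM, 5 min) to block phosphodiesterase, then exposed to compound for 20 min with IBMX still present. They were then stimulated with SNP for 15 min, and cGMP was measured by enzyme immunoassay.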

Experiment [2] is filed under the species Rattus norvegicus. Briefly: Inhibition of soluble guanylyl cyclase in rat aortic smooth muscle cells assessed as inhibition of SNP-stimulated cGMP formation at 0.1 uM by immunoassay. The procedure, abridged:
as §1

The species named for experiment [3] is Rattus norvegicus. The experiment is described as follows: Inhibition of soluble guanylyl cyclase in rat aortic smooth muscle cells assessed as inhibition of SNP-stimulated cGMP formation by immunoassay. In outline: as §1

As a reminder, the inhibition is the percentage by which the read-out fell short of the control. For the compound `COc1ccc(-c2ccc3c(c2)-n2c(noc2=O)CO3)cc1`, the inhibition result in experiment [1] and in experiment [2] was “Active” each time.

For the compound `O=c1c2ccccc2nc2n1-c1ccccc1OC2`, the inhibition result in experiment [3] was “inactive”.

For `O=c1onc2cnc3ccccc3n12`, the inhibition result in experiment [1] was “Active”. Moreover, the inhibition entry is “Dose-dependent effect” in experiment [3] and 85% in experiment [2].

Turning to `O=c1onc2n1-c1cc(-c3cccc(C(F)(F)F)c3)ccc1OC2`, the inhibition result in experiment [1] and in experiment [2] was “Active” throughout.

As to `O=c1c2ccc(Cl)cc2nc2n1-c1ccccc1OC2`, the inhibition result in experiment [1] and in experiment [2] was “Active” throughout.

Take `O=C1c2ccccc2-n2c(noc2=O)[C@@H]2CCCN12`: in experiment [3], the inhibition entry was “inactive”.

On to `O=c1onc2n1-c1ncccc1OC2`, for which the inhibition entry in experiment [1] and in experiment [2] was “Active” in each case.

On to `O=c1c2ccccc2nc2n1-c1cc(Br)ccc1OC2`, for which the inhibition entry in experiment [3] was “inactive”.

For `O=c1[nH]nc2n1-c1cc(Br)ccc1OC2`, the inhibition result in experiment [3] was “inactive”.
